Laboratory results from ChEMBL document CHEMBL1139507, “Application of phosphoramidate pronucleotide technology to abacavir leads to a significant enhancement of antiviral potency” (J Med Chem, 2005).
pEC50: −log10 of the molar value. Several values for one entry are separate records, joined by “and”; a condition that tells them apart may be missing. Equal entries are not always repeated.

Tests used:
CCRF-CEM [1] = assay: Cytostatic concentration required to inhibit CEM cell proliferation; format: functional; details: Homo sapiens
MT4 = assay: Cytostatic concentration required to inhibit MT-4 cell proliferation; format: functional, Homo sapiens
[2] = test system: Human immunodeficiency virus 1; assay: Effective concentration against human immunodeficiency virus type 1 in MT-4 cells; format: functional, organism-based, MT4
[3] = Terminal elimination half-life in monkey after intravenous dosage; NA = not applicable; format: ADME, organism-based; details: cercopithecidae, in vivo
Outline: (§1)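 Female cynomolgus monkeys (three, 2.0-3.2 kg) received the succinate salt at 11.5 mg/kg (17.3 µmol/kg), 2.3 mg/mL in 10% DMSO/90% saline, 5 mL/kg, iv on day 1 and orally on day 8 (1-week washout); fasted overnight to ~4 h postdose. Serial plasma to 24 h, acetonitrile deproteination, LC/MS/MS of prodrug, alaninyl-ABC-MP, ABC-MP, ABC, CBV; noncompartmental analysis.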

[4] = test system: Human immunodeficiency virus 2; assay: Effective concentration against human immunodeficiency virus type 2 in MT-4 cells; format: functional, organism-based; details: Human immunodeficiency virus 2, MT4
[5] = test system: Human immunodeficiency virus 1; assay: Effective concentration against human immunodeficiency virus type 1 in CEM cells; format: functional, organism-based; details: Human immunodeficiency virus 1, CCRF-CEM
Outline: (§2)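 HIV-1- and HIV-2-induced cytopathicity in CEM cell cultures, scored at day 4 by microscopic examination of virus-induced giant cell formation; EC50 = concentration inhibiting cytopathicity by 50%.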

[6] = Area under the plasma concentration-time curve in monkey after peroral dosage; format: ADME; details: cercopithecidae, po; outline: as §1
[7] = Apparent half life value in monkey after oral dosage; format: ADME, organism-based; details: cercopithecidae, in vivo, read-out: T1/2 app (converted); outline: as §1
[8] = Area under the plasma concentration-time curve in monkey after intravenous dosage; format: ADME; details: cercopithecidae; outline: as §1
HepG2 [9] = assay: Cytostatic concentration required to inhibit Hep G2 cell proliferation; format: functional; details: Homo sapiens
Hepatitis B virus [10] = assay: Effective concentration against HBV in Hep G2.2.15 cells; format: functional, organism-based, HepG2 2.2.15; details: Hepatitis B virus, HepG2 2.2.15
Outline: (§3)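 Anti-HBV activity assayed in HepG2 2.2.15 human hepatoma cells, which constitutively produce HBV; EC50 = 50% effective concentration.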

[11] = Time of maximum concentration was observed in monkey after oral dosage; format: ADME, organism-based; details: cercopithecidae, in vivo; outline: as §1
[12] = test system: Human immunodeficiency virus 1; assay: Effective concentration against human immunodeficiency virus type 1 in PBL cells; format: functional, organism-based; details: Human immunodeficiency virus 1, PBL
[13] = test system: Moloney murine sarcoma virus; assay: Effective concentration against murine moloney sarcoma virus in C3H/3T3 cells; format: functional, organism-based
Human alphaherpesvirus 1 [14] = assay: Effective concentration against thymidine kinase deficient herpes simplex virus (HSV-1) in VMW-1837 strain; details: Human alphaherpesvirus 1, VMW-1837
HEL = assay: Cytostatic concentration required to inhibit HEL cell proliferation; format: functional; details: Homo sapiens
Outline: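 HEL cell proliferation measured in presence of compound; CC50 = 50% cytostatic concentration inhibiting HEL cell proliferation by 50%.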

Human alphaherpesvirus 1 [15] = assay: Effective concentration against thymidine kinase competent herpes simplex virus (HSV-1) in […]; format: functional, organism-based
Outline: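 Confluent HEL cell cultures inoculated with 100 CCID50 of HSV-1 (KOS), HSV-2 (G) or HSV-1 TK- (B2006, VMW-1837); after 1 h adsorption, residual virus removed and cells incubated with varying compound concentrations; cytopathicity recorded once complete in virus controls; EC50 = concentration inhibiting HSV-induced cytopathicity by 50%.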

C3H/3T3 = assay: Cytostatic concentration required to inhibit C3H/3T3 cell proliferation; format: functional; details: Mus musculus
Human alphaherpesvirus 2 = assay: Effective concentration against thymidine kinase competent herpes simplex virus (HSV-2) in […]
[16] = test system: Human immunodeficiency virus 2; assay: Effective concentration against human immunodeficiency virus type 2 in CEM cells; format: functional, organism-based; details: Human immunodeficiency virus 2, CCRF-CEM; outline: as §2
[17] = test system: Human immunodeficiency virus 2; assay: Ratio of CC50 to that of EC50 against human immunodeficiency virus type 2 in CEM cells; format: functional, CCRF-CEM
HepG2 [18] = assay: Cytostatic concentration required to inhibit Hep G2.2.15 cell proliferation; format: functional, Homo sapiens
Outline: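 Growth inhibition of HepG2 2.2.15 human hepatoma cells (constitutively HBV-producing) measured; CC50 = 50% cytostatic concentration.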

Human alphaherpesvirus 1 [19] = assay: Effective concentration against thymidine kinase deficient herpes simplex virus (HSV-1) in B2006 strain; details: Human alphaherpesvirus 1, B2006
[20] = test system: Human immunodeficiency virus 2; assay: Effective concentration against human immunodeficiency virus type 2 (ROD) in CEM cells; format: functional, organism-based; details: Human immunodeficiency virus 2, CCRF-CEM; outline: as §2
Hepatitis B virus [21] = assay: Effective concentration againstHBV in Hep G2.2.15 cells; format: functional, organism-based, HepG2 2.2.15; details: Hepatitis B virus, HepG2 2.2.15; outline: as §3
CCRF-CEM [22] = assay: Intracellular concentration of metabolites (CBVDP) from 19-21 hrs in CEM cells after incubation with the compound (10 uM); format: functional, cell-based; details: Homo sapiens
Outline: (§4)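 CEM T4 lymphocytes seeded at (2-4) × 10⁵ cells/mL in RPMI-1640 with 10% fetal calf serum, 2 mM L-glutamine, 0.075% NaHCO₃. They were exposed 24 h to 10 µM [³H]abacavir or 1.1 µM ³H-ProTide (5 µCi/5 mL), washed twice in cold medium, and extracted with cold methanol/water 60:40. Metabolites were separated by SAX HPLC, (NH₄)H₂PO₄ pH 5.0 gradient 0.005-0.30 M, with fractions by retention time in min. Results are pmol/10⁹ cells.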

[23] = Terminal elimination half-life in monkey after intravenous dosage; NA=not applicable; format: ADME, organism-based; details: cercopithecidae, in vivo; outline: as §1
CCRF-CEM [24] = assay: Intracellular concentration of metabolites (CBVMP +alaninyl-ABCMP) from 11-13 hrs in CEM cells after incubation with the compound (10 uM); format: functional, cell-based; details: Homo sapiens; outline: as §4
CCRF-CEM [25] = assay: Intracellular concentration of metabolites (ABC + proABC + CBV) from 2-3 hrs in CEM cells after incubation with the compound (10 uM); format: functional, cell-based; details: Homo sapiens; outline: as §4
Hepatitis B virus [26] = assay: Effective concentration against hepatitis B virus in Hep G2.2.15 cells; format: functional, organism-based; details: HepG2 2.2.15; outline: as §3
CCRF-CEM [27] = assay: Intracellular concentration of metabolites (CBVTP) from 35-38 hrs in CEM cells after incubation with the compound (10 uM); format: functional, cell-based; details: Homo sapiens; outline: as §4
[28] = test system: Human immunodeficiency virus 1; assay: Ratio of CC50 to that of EC50 against human immunodeficiency virus type 1 in CEM cells; format: functional, CCRF-CEM
CCRF-CEM [29] = assay: Intracellular concentration of metabolites (ABCMP) from 6-8 hrs in CEM cells after incubation with the compound (10 uM); format: functional, cell-based; details: Homo sapiens; outline: as §4
[30] = Oral bioavailability in monkey after oral dosage; format: ADME, organism-based; details: cercopithecidae, in vivo; outline: as §1
[31] = Area under the plasma concentration-time curve in monkey after administration of intravenous dosage; format: ADME; details: cercopithecidae; outline: as §1
[32] = Terminal elimination half-life in monkey after administration of intravenous dosage; format: ADME, organism-based; details: cercopithecidae, in vivo; outline: as §1
[33] = Total plasma clearance in monkey after administration of intravenous dosage; (n=3); format: ADME, organism-based; details: cercopithecidae; outline: as §1
CCRF-CEM [34] = assay: Intracellular concentration of metabolites (ABC +CBV) from 2-3 hrs in CEM cells after incubation with the compound (10 uM); format: functional, cell-based; details: Homo sapiens; outline: as §4
CCRF-CEM [35] = assay: Intracellular concentration of metabolites (CBV-MP) from 11-13 hrs in CEM cells after incubation with the compound (10 uM); format: functional, cell-based; details: Homo sapiens; outline: as §4

Row | Structure (SMILES) | CC50 (CCRF-CEM [1]) | T1/2 [3] | pEC50 [5] | AUC [6] | half-life [7] | AUC [8] | CC50 (HepG2 [9]) | pEC50 (Hepatitis B virus [10]) | Tmax [11] | pEC50 [12] | pEC50 [13] | pEC50 (Human alphaherpesvirus 1 [14]) | CC50 (HEL) | pEC50 (Human alphaherpesvirus 1 [15]) | CC50 (C3H/3T3) | pEC50 (Human alphaherpesvirus 2) | SI [17] | CC50 (HepG2 [18]; Homo sapiens, HepG2) | pEC50 (Human alphaherpesvirus 1 [19]) | pEC50 [20] | further results
1 | C[C@@H](NP(=O)(O)OC[C@@H]1C=C[C@H](n2cnc3c(NC4CC4)nc(N)nc32)C1)C(=O)O | 8.6 µM | Not Active | 5.92 | 2.6 µM·h | 0.8 h | 9.2 µM·h | 11 µM | 5.30 | 1.3 h |  |  |  |  |  |  |  |  |  |  |  | CC50 (MT4; Homo sapiens, MT4): 2.1 µM; pEC50 ([2]; Human immunodeficiency virus 1, MT4): 5.18; pEC50 [4]: 5.47
2 | Nc1nc2c(ncn2[C@H]2C=C[C@@H](CO)C2)c(=O)[nH]1 [CARBOVIR] | 160 µM | Not Active | 5.70 | 0.4 µM·h | 6 h | 0.7 µM·h | 150 µM | 4.98 | 4.7 h | 7.52 | 5.22 | 4.89 | 15 µM | 5.30 | > 20 µM | 5.10 | 68 | 150 µM | 4.30 | 5.64 | pEC50 [16]: 5.64; pEC50 (Hepatitis B virus [21]): 5.00
3 | Nc1nc(NC2CC2)c2ncn([C@H]3C=C[C@@H](COP(=O)(O)O)C3)c2n1 | 13 µM |  | 7.15 |  |  | 0.4 µM·h |  |  | 1.3 h | 8.10 | 5.80 | 4.70 | 110 µM | 4.70 | > 4 µM | 4.70 | 150 | 17 µM | 4.70 | 7.05 | Concentration (pmol/10E9 cells) (CCRF-CEM [22]): 3490; T1/2 [23]: Not Active; Concentration (pmol/10E9 cells) (CCRF-CEM [24]): 12400; Concentration (pmol/10E9 cells) (CCRF-CEM [25]): 5000; pEC50 (Hepatitis B virus [26]): 6.26; Concentration (pmol/10E9 cells) (CCRF-CEM [27]): 3020; SI [28]: 190; Concentration (pmol/10E9 cells) (CCRF-CEM [29]): 280
4 | CCOC(=O)[C@H](C)NP(=O)(OC[C@@H]1C=C[C@H](n2cnc3c(NC4CC4)nc(N)nc32)C1)Oc1ccccc1 (stereo not given in full) |  |  |  | 0.7 µM·h | 0.4 h |  |  |  | 0.8 h |  |  |  |  |  |  |  |  |  |  |  | bioavailability [30]: 22%; AUC [31]: 2.7 µM·h; half-life [32]: 6.6 min; clearance [33]: 113 mL/min/kg
5 | COC(=O)[C@@H](C)NP(=O)(OC[C@@H]1C=C[C@H](n2cnc3c(O)nc(N)nc32)C1)Oc1ccccc1 (stereo not given in full) | 78 µM |  | 5.89 |  |  |  |  |  |  | 6.70 | 5.06 | 3.32 | 160 µM | 3.32 | > 20 µM | 3.32 | 26 | 200 µM | < 3.10 | 5.52 | SI [28]: 41; pEC50 (Hepatitis B virus [21]): 6.29
6 | Nc1nc(NC2CC2)c2ncn([C@H]3C=C[C@@H](CO)C3)c2n1 [ABACAVIR] | 78 µM | Not Active | 5.72 | 6 µM·h | 2.6 h | 6 µM·h | 110 µM | 5.25 | 3 h | 6.70 | 5.06 | 3.49 | 200 µM | 3.05 | > 20 µM | 3.05 | 26 |  | 3.05 | 5.52 | CC50 (MT4): 192 µM and 89 µM; pEC50 ([2]; mt4): 5.23 and 5.67; Concentration (pmol/E109 cells) (CCRF-CEM [22]): 42; Concentration (pmol/E109 cells) (CCRF-CEM [34]): 762; pEC50 [4]: 5.14; Concentration (pmol/E109 cells) (CCRF-CEM [27]): 82; pEC50 [16]: 5.52; SI [28]: 41; Concentration (pmol/E109 cells) (CCRF-CEM [35]): 108; CC50 (HepG2 [18]): 17 µM and 110 µM; Concentration (pmol/E109 cells) (CCRF-CEM [29]): 5.8; pEC50 (Hepatitis B virus [21]): 5.25
